From ChEMBL document CHEMBL3872254, “Design, synthesis and biological evaluation of alkylamino biphenylamides as Hsp90 C-terminal inhibitors” (Bioorg Med Chem, 2017)
Calls of active or inactive are those of the source. No cut-off for these calls is given here.

Key:
[1] = Anti-proliferative activity against ER positive human MCF7 cells measured after 72 hrs by MTS/PMS assay; assay type: functional, cell-based; conditions: MCF7, 72 h
Summary of the method: (§1)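 Cells grown in 1:1 Advanced DMEM/F12 with non-essential amino acids, 2 mM L-glutamine, penicillin/streptomycin, 10% FBS, 37 °C, 5% CO2; seeded 2000/well, attached overnight. Compound added in DMSO (1% final), 72 h incubation; viable cells by MTS/PMS. 1% DMSO wells set as 100% proliferation; IC50 from separate experiments run in triplicate, mean ± SD of at least two experiments.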

[2] = Anti-proliferative activity against human SKBR3 cells over-expressing Her2 measured after 72 hrs by MTS/PMS assay; assay type: functional, cell-based; conditions: SK-BR-3, 72 h; summary of the method: as §1
[3] = Effect on actin expression in human MCF7 cells at 0.2 to 10 uM measured after 24 hrs by Western blot method; assay type: ADME, cell-based; conditions: mcf7, 24 h
Summary of the method: (§2)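 MCF-7 cells cultured as for proliferation, exposed to compound in DMSO (1% final) for 24 h alongside geldanamycin 0.5 μM and DMSO controls. Harvested in cold PBS, lysed 1 h on ice in RIPA with 1 mM PMSF, 2 mM orthovanadate, protease inhibitors; cleared 14000g 10 min 4 °C. BCA-normalized 20 μg protein, reducing SDS-PAGE, nitrocellulose, specific antibodies, HRP secondary, chemiluminescence.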

[4] = biological target: T1, Heat shock protein HSP90 (Homo sapiens) (UniProt P07900+P08238); assay: Inhibition of C-terminal Hsp90 in human MCF7 cells assessed as degradation of Her2 measured after 24 hrs by Western blot method; assay type: cell-based; summary of the method: as §2
[5] = biological target: T1, Heat shock protein HSP90 (Homo sapiens); assay: Inhibition of C-terminal Hsp90 in human MCF7 cells assessed as degradation of Raf-1 measured after 24 hrs by Western blot method; assay type: cell-based; summary of the method: as §2
[6] = biological target: T1, Heat shock protein HSP90 (Homo sapiens); assay: Inhibition of C-terminal Hsp90 in human PC3MM2 cells assessed as decrease in Hsp90-dependent refolding of thermally denatured luciferase at 0.1 to 100 uM; assay type: cell-based
Summary of the method: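 Hsp90-dependent luciferase refolding measured in PC3-MM2 cells; compounds tested at 0.1−100 μM against DMSO vehicle, with a reference Hsp90 inhibitor as positive control.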

[7] = biological target: T1, Heat shock protein HSP90 (Homo sapiens); assay: Inhibition of C-terminal Hsp90 in human MCF7 cells assessed as degradation of Akt measured after 24 hrs by Western blot method; assay type: cell-based; summary of the method: as §2

| Compound | IC50 [1] [nM] | IC50 [2] [nM] | other results |
| --- | --- | --- | --- |
| COc1cccc(-c2cc(C(=O)Nc3ccc(-c4ccc(OC5CCN(C)CC5)cc4)c(OCCCN(C)C)c3)ccc2OC)c1 | 670 | 550 | – |
| COCOc1cc(-c2ccc(NC(=O)c3ccc(OC)c(-c4cccc(OC)c4)c3)cc2)ccc1OC1CCN(C)CC1 | 990 | 820 | – |
| COc1cccc(-c2cc(C(=O)Nc3ccc(-c4ccc(OC5CCN(C)CC5)cc4OCCCN(C)C)cc3)ccc2OC)c1 | 840 | 340 | Activity [3]: Non-Toxic; inhibition [4]: Dose-dependent effect; inhibition [5]: Dose-dependent effect; inhibition [6]: Active; inhibition [7]: Dose-dependent effect |
| COc1cccc(-c2cc(C(=O)Nc3ccc(-c4ccc(OC5CCN(C)CC5)cc4OC4CCN(C)CC4)cc3)ccc2OC)c1 | 2540 | 1160 | – |
| COc1cccc(-c2cc(C(=O)Nc3ccc(-c4ccc(OC5CCN(C)CC5)cc4)cc3OCCCN(C)C)ccc2OC)c1 | 750 | 690 | – |
| COc1cccc(-c2cc(C(=O)Nc3ccc(-c4ccc(OC5CCN(C)CC5)c(OCCCN(C)C)c4)cc3)ccc2OC)c1 | 1050 | 750 | – |
| COc1cccc(-c2cc(C(=O)Nc3ccc(-c4ccc(OC5CCN(C)CC5)cc4OCCCCN(C)C)cc3)ccc2OC)c1 | 1120 | 1270 | – |
| COc1cccc(-c2cc(C(=O)Nc3ccc(-c4ccc(OC5CCN(C)CC5)c(OCCN(C)C)c4)cc3)ccc2OC)c1 | 700 | 400 | – |
| COc1cccc(-c2cc(C(=O)Nc3ccc(-c4ccc(OC5CCN(C)CC5)c(O)c4)cc3)ccc2OC)c1 | 1220 | 1560 | – |
| COc1cccc(-c2cc(C(=O)Nc3ccc(-c4ccc(OC5CCN(C)CC5)cc4O)cc3)ccc2OC)c1 | 4070 | 3550 | – |
| COc1cccc(-c2cc(C(=O)Nc3ccc(-c4ccc(OC5CCN(C)CC5)cc4OCCCN4C(=O)c5ccccc5C4=O)cc3)ccc2OC)c1 | 1430 | 3130 | – |
| COc1cccc(-c2cc(C(=O)Nc3ccc(-c4ccc(OC5CCN(C)CC5)cc4OCCCO)cc3)ccc2OC)c1 | 3110 | 3870 | – |
| COCOc1cc(OC2CCN(C)CC2)ccc1-c1ccc(NC(=O)c2ccc(OC)c(-c3cccc(OC)c3)c2)cc1 | 1380 | 1140 | – |
| COc1cccc(-c2cc(C(=O)Nc3ccc(-c4ccc(OC5CCN(C)CC5)cc4OCCN(C)C)cc3)ccc2OC)c1 | 1040 | 390 | inhibition [6]: Active |
| COc1cccc(-c2cc(C(=O)Nc3ccc(-c4ccc(OC5CCN(C)CC5)cc4)cc3)ccc2OC)c1 | 710 | 470 | – |
| COc1cccc(-c2cc(C(=O)Nc3ccc(-c4ccc(OC5CCN(C)CC5)cc4)c(OCCN(C)C)c3)ccc2OC)c1 | 790 | 650 | – |
| COc1cccc(-c2cc(C(=O)Nc3ccc(-c4ccc(OC5CCN(C)CC5)cc4)cc3O)ccc2OC)c1 | 710 | 910 | – |
| COc1cccc(-c2cc(C(=O)Nc3ccc(-c4ccc(OC5CCN(C)CC5)cc4OC4CCCCC4)cc3)ccc2OC)c1 | 2360 | 3240 | – |
| COc1cccc(-c2cc(C(=O)Nc3ccc(-c4ccc(OC5CCN(C)CC5)cc4)cc3OCCN(C)C)ccc2OC)c1 | 810 | 840 | – |
| COc1cccc(-c2cc(C(=O)Nc3ccc(-c4ccc(OC5CCN(C)CC5)cc4)c(O)c3)ccc2OC)c1 | 1800 | 3430 | – |
| COc1cccc(-c2cc(C(=O)Nc3ccc(-c4ccc(OC5CCN(C)CC5)cc4OCCCOC(C)=O)cc3)ccc2OC)c1 | 2490 | 1960 | – |
